Assay results from different studies.
Each line is one published result; the experiments were not run side by side.

Nc1nc2sc(CCCCc3ccc(C(=O)N[C@@H](CCC(=O)O)C(=O)O)cc3)cc2c(=O)[nH]1 — IC50 (R2/PCFT4; cell growth or viability; 96 h, pH 7.2): > 1000 nM
O=C(c1ccc(F)cc1)c1c[nH]c2ncc(-c3ccnc(N4CCOCC4)c3)cc12 — viability (A549; cell growth or viability, MTT; 10 µM, 48 h): 94.1%
O=C(O)CCCc1ccc(N(CCCl)CCCl)cc1 — IC50 (PC-3; cell growth or viability, CCK-8; 48 h): > 50000 nM
CNC(=O)c1cc(Oc2ccc(NC(=O)Nc3cc(C(C)(C)C)nn3-c3ccc4ncccc4c3)c(F)c2)ccn1 — IC50 (HUVEC; cell migration): 0.022 nM
CCC(=O)Oc1cccc2c1C(=O)C=CC2=O — IC50 (HFF-1; cell growth or viability, MTT; 48 h): 7800 nM
Cc1cc(C)cc(COc2cc3c(cc2OCc2cc(C)cc(C)c2)[C@H]2C[C@](O)(Cc4cn(CC(=O)Nc5ccc(S(=O)(=O)F)cc5)nn4)C[C@H](C)N2CC3)c1 — IC50 (PC-3; cell growth or viability, MTT): 1330 nM
CC(=O)O[C@H]1C[C@H](O[C@H]2[C@@H](O)C[C@H](O[C@H]3[C@@H](O)C[C@H](O[C@H]4CC[C@@]5(C)[C@H](CC[C@@H]6[C@@H]5C[C@@H](O)[C@]5(C)[C@@H](C7=CC(=O)OC7)CC[C@]65O)C4)O[C@@H]3C)O[C@@H]2C)O[C@H](C)[C@H]1O[C@@H]1O[C@H](CO)[C@@H](O)[C@H](O)[C@H]1O — inhibition (A549; cell growth or viability, MTT; 5 µM, 24 h): 74.8%
CCCCCCCCc1ccc(C(=O)Nc2ccccc2C(=O)OCC)cc1 — IC50 (PC-3; cell growth or viability, MTT; 72 h): > 100000 nM
O=C(O)CCn1cc(C(=O)c2ccc(F)cc2)c2cc(-c3ccc(N4CCNCC4)nc3)cnc21 — viability (A549; cell growth or viability, MTT; 10 µM, 48 h): 88.5%
C[C@@H]1C[C@@H]([C@H](O)CC2CC(=O)NC(=O)C2)C(=O)[C@@H](C)C1 — IC50 (NIH3T3; cell growth or viability, MTT; 24 h): 800 nM
CC(C)(C)OC(=O)N1CCN(c2ccc(-c3cnc4[nH]cc(C(=O)c5ccc(F)cc5)c4c3)cn2)CC1 — viability (A549; cell growth or viability, MTT; 10 µM, 48 h): 76.3%
N[C@@H](Cc1ccc(N(CCCl)CCCl)cc1)C(=O)O — IC50 (PC-3; cell growth or viability, CCK-8; 48 h): > 50000 nM
O=C1C=CC(=O)c2ccccc21 — IC50 (HFF-1; cell growth or viability, MTT; 48 h): 26700 nM
CN1CCN(c2ccc(-c3cnc4[nH]cc(C(=O)c5ccc(F)cc5)c4c3)cc2)CC1 — viability (A549; cell growth or viability, MTT; 10 µM, 48 h): 73%
Nc1nc2c(c(=O)[nH]1)C[C@@H](CCc1ccc(C(=O)N[C@@H](CCC(=O)O)C(=O)O)cc1)CN2 — IC50 (R2/PCFT4; cell growth or viability; 96 h, pH 7.2): 248 nM
COc1ccc(C(=O)c2c[nH]c3ncc(-c4ccc(N5CCN(S(C)(=O)=O)CC5)nc4)cc23)cc1 — viability (A549; cell growth or viability, MTT; 10 µM, 48 h): 80.2%
Cc1cc(C)cc(COc2cc3c(cc2OCc2cc(C)cc(C)c2)[C@H]2C[C@](O)(Cc4cn(-c5ccc(S(=O)(=O)F)cc5)nn4)C[C@H](C)N2CC3)c1 — IC50 (PC-3; cell growth or viability, MTT): 392 nM
